{
  "source": "ChEMBL document CHEMBL1671855",
  "about": "“Establishment of a cell-based assay for screening of compounds inhibiting very early events in the cytomegalovirus replication cycle and characterization of a compound identified using the assay” (Antimicrob Agents Chemother, 2008)",
  "key": {"[1]": {"tested_on": "Human betaherpesvirus 5", "test": "Antiviral activity against 0.05 MOI Human cytomegalovirus Towne infected in human hTERT-BJ1 cells assessed as decrease in IE2 gene expression at 15 uM after 24 hrs by […]", "format": "functional, organism-based", "settings": "BJ", "how_it_was_run": "(§1)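 hTERT-BJ1 cells (4 × 10^5 per T12.5 flask) infected with HCMV at MOI 0.05, cultured with DMSO, 15 μM roscovitine or 20 μM test compound for set periods; cells washed with PBS, stored at −80°C, total RNA purified; IE1, IE2 and G6PD transcripts by quantitative RT-PCR, IE1/IE2 given as CT after normalization to G6PD; triplicate experiments, mean and SD.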"}, "[2]": {"tested_on": "Human betaherpesvirus 5", "test": "Antiviral activity against Human cytomegalovirus Towne infected in human hTERT-BJ1 cells assessed as inhibition of attachment of virus particles to the cell surface at 20 uM after 2 hrs post infection by quantitative PCR", "format": "functional, organism-based", "settings": "BJ"}, "[3]": {"tested_on": "Human betaherpesvirus 5", "test": "Antiviral activity against Human cytomegalovirus Towne infected in human hTERT-BJ1 cells assessed as decrease in IE2 mRNA level at 5 uM after 24 hrs by immunofluorescent assay", "format": "functional, organism-based", "settings": "BJ"}, "[4]": {"tested_on": "Human betaherpesvirus 5", "test": "Antiviral activity against 0.05 MOI Human cytomegalovirus Towne infected in human hTERT-BJ1 cells assessed as inhibition of viral DNA replication at 20 uM by qPCR", "format": "functional, organism-based", "settings": "BJ", "how_it_was_run": "(§2)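 hTERT-BJ1 cells infected with HCMV at MOI 0.05 or 3.0, cultured for set durations with DMSO, 20 μM or 5 μM compound; DNA extracted (QIAamp) and HCMV UL83 and human albumin genes quantified by qPCR against plasmid and cellular DNA standards; viral copies divided by albumin copies as copies per cell; triplicate experiments, mean and SD.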"}, "[5]": {"tested_on": "Human betaherpesvirus 5", "test": "Antiviral activity against 0.05 MOI Human cytomegalovirus Towne infected in human hTERT-BJ1 cells assessed as decrease in IE1 gene expression at 15 uM after 24 hrs by RT-PCR", "format": "functional, organism-based", "settings": "BJ", "how_it_was_run": "as §1"}, "[6]": {"test": "Antiviral activity against Murine cytomegalovirus strain Smith infected in mouse NIH 3T3 cells after 4 to 5 days by plaque reduction assay", "format": "functional, cell-based", "settings": "Murid betaherpesvirus 1, NIH3T3", "how_it_was_run": "(§3)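 Semiconfluent fibroblasts (HCMV Towne in HFL, GPCMV in guinea pig lung fibroblasts, MCMV Smith in NIH 3T3) in 12-well plates inoculated with 50 or 100 PFU, centrifuged 600 × g 30 min, 1–2 h at 37°C; inoculum replaced by twofold compound dilutions in 1% methylcellulose, 4% FBS. Incubation 4–5 d MCMV, 6–7 d GPCMV, 10–12 d HCMV; crystal violet/formalin stain, plaques counted, triplicate; EC50 by linear regression of log concentration vs % plaque reduction.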"}, "[7]": {"tested_on": "Human betaherpesvirus 5", "test": "Antiviral activity against Human cytomegalovirus Towne infected in human hTERT-BJ1 cells assessed as inhibition of virus induced infection after 12 hrs post infection by luciferase reporter gene assay", "format": "functional, organism-based", "settings": "BJ", "how_it_was_run": "(§4)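 hTERT-BJ1 cells (3 × 10^4/well, 96-well) infected next day with 2 × 10^3 PFU HCMV Towne and given 20 μM compound or DMSO over varied windows: added at set times and kept to harvest, removed at set times, or present 24 h from set start times. Luciferase measured at 48 h p.i. in three wells; mean and SD.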"}, "[8]": {"tested_on": "Human betaherpesvirus 5", "test": "Antiviral activity against Human cytomegalovirus AD169 infected in human U4C-48 cells assessed as decrease in viral titer by luciferase reporter gene assay", "format": "functional, organism-based", "settings": "Human betaherpesvirus 5, AD169, U4C-48"}, "[9]": {"tested_on": "Human betaherpesvirus 5", "test": "Antiviral activity against Human cytomegalovirus Towne infected in human hTERT-BJ1 cells assessed as decrease in IE1 mRNA level at 5 uM after 24 hrs by immunofluorescent assay", "settings": "BJ"}, "[10]": {"tested_on": "Human betaherpesvirus 5", "test": "Antiviral activity against Human cytomegalovirus Towne infected in human hTERT-BJ1 cells assessed as decrease in G6PD gene expression at 15 uM after 24 hrs by RT-PCR", "format": "functional, organism-based", "settings": "BJ", "how_it_was_run": "as §1"}, "[11]": {"test": "Selectivity index, ratio of CC50 for human hTERT-BJ1 cells to EC50 for Human cytomegalovirus Towne", "format": "toxicity, cell-based, BJ", "settings": "read-out: Selectivity Index"}, "[12]": {"tested_on": "Caviid betaherpesvirus 2", "test": "Antiviral activity against Guinea pig cytomegalovirus (strain 22122; ATCC VR-682) infected in guinea pig lung fibroblast after 6 to 7 days by plaque reduction assay", "format": "functional, organism-based", "how_it_was_run": "as §3"}, "[13]": {"tested_on": "Human betaherpesvirus 5", "test": "Antiviral activity against 0.05 MOI Human cytomegalovirus Towne infected in human hTERT-BJ1 cells assessed as decrease in IE2 gene expression at 20 uM after 24 hrs by […]", "format": "functional, organism-based", "settings": "BJ", "how_it_was_run": "as §1"}, "[14]": {"tested_on": "Human betaherpesvirus 5", "test": "Antiviral activity against Human cytomegalovirus Towne infected in human hTERT-BJ1 cells assessed as inhibition of virus induced infection after 6 hrs post infection by luciferase reporter gene assay", "format": "functional, organism-based", "settings": "BJ", "how_it_was_run": "as §4"}, "[15]": {"tested_on": "Human betaherpesvirus 5", "test": "Antiviral activity against Human cytomegalovirus RC256 infected in human hTERT-BJ1 cells after 1 hr by Immunostaining and Xgal staining", "format": "functional, organism-based", "settings": "Human betaherpesvirus 5, RC256, BJ", "how_it_was_run": "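hTERT-BJ1 cells infected with HCMV RC256, a β-galactosidase-expressing recombinant Towne strain, in the presence of various compound concentrations; infected cells counted after X-Gal staining to derive EC50.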"}, "[16]": {"tested_on": "Human betaherpesvirus 5", "test": "Antiviral activity against Human cytomegalovirus Towne infected in human hTERT-BJ1 cells assessed as inhibition of virus induced infection after 48 hrs post infection by luciferase reporter gene assay", "format": "functional, organism-based", "settings": "BJ", "how_it_was_run": "as §4"}, "[17]": {"tested_on": "Human betaherpesvirus 5", "test": "Antiviral activity against Human cytomegalovirus Towne infected in human hTERT-BJ1 cells assessed as decrease in ICP22 mRNA level at 20 uM after 48 hrs by immunofluorescent assay", "format": "functional, organism-based", "settings": "BJ"}, "[18]": {"tested_on": "Human betaherpesvirus 5", "test": "Antiviral activity against Human cytomegalovirus Towne infected in human hTERT-BJ1 cells assessed as decrease in G6PD gene expression at 20 uM after 24 hrs by RT-PCR", "format": "functional, organism-based", "settings": "BJ", "how_it_was_run": "as §1"}, "[19]": {"test": "Cytotoxicity against HLF cells", "format": "cell-based", "settings": "human", "how_it_was_run": "(§5)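 Cells at 20–25% confluence in 96-well plates cultured 2–4 days with twofold serial compound dilutions or matching DMSO; supernatant removed, cells rinsed, viability read as ATP luminescence (CellTiter-Glo); triplicate; 50% cytotoxic concentration from log concentration vs RLU plot.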"}, "[20]": {"tested_on": "Human betaherpesvirus 5", "test": "Antiviral activity against human cytomegalovirus Towne infected in human U4C-48 cells assessed as decrease in viral titer by luciferase reporter gene assay", "format": "functional, organism-based", "settings": "Human betaherpesvirus 5, Towne", "how_it_was_run": "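U4C-48 reporter cells (U373MG carrying TRL4 promoter-luciferase) infected with HCMV laboratory strain or clinical isolates and cultured 2 days with compound dilutions; luciferase read by chemiluminescence, triplicate. EC50 taken as concentration reducing luciferase to the level of cells given half the virus inoculum.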"}, "[21]": {"tested_on": "Human betaherpesvirus 5", "test": "Antiviral activity against 0.05 MOI Human cytomegalovirus Towne infected in human hTERT-BJ1 cells assessed as inhibition of viral DNA replication at 5 uM by qPCR", "format": "functional, organism-based", "settings": "BJ", "how_it_was_run": "as §2"}, "[22]": {"test": "Cytotoxicity against human hTERT-BJ1 cells", "format": "cell-based, BJ", "how_it_was_run": "as §5"}, "[23]": {"tested_on": "Human betaherpesvirus 5", "test": "Antiviral activity against 3 MOI Human cytomegalovirus Towne infected in human hTERT-BJ1 cells assessed as inhibition of viral DNA replication at 5 uM by qPCR", "format": "functional, organism-based", "settings": "BJ", "how_it_was_run": "as §2"}, "[24]": {"tested_on": "Human betaherpesvirus 5", "test": "Antiviral activity against 0.05 MOI Human cytomegalovirus Towne infected in human hTERT-BJ1 cells assessed as decrease in IE1 gene expression at 20 uM after 24 hrs by RT-PCR", "format": "functional, organism-based", "settings": "BJ", "how_it_was_run": "as §1"}, "[25]": {"tested_on": "Human betaherpesvirus 5", "test": "Antiviral activity against 3 MOI Human cytomegalovirus Towne infected in human hTERT-BJ1 cells assessed as inhibition of viral DNA replication at 20 uM by qPCR", "format": "functional, organism-based", "settings": "BJ", "how_it_was_run": "as §2"}, "[26]": {"tested_on": "Human betaherpesvirus 5", "test": "Antiviral activity against Human cytomegalovirus Towne infected in human HFL after 10 to 12 days by plaque reduction assay", "format": "functional, organism-based", "settings": "Human betaherpesvirus 5, Towne", "how_it_was_run": "as §3"}, "[27]": {"test": "Selectivity index, ratio of CC50 for human lung fibroblast cells to EC50 for Human cytomegalovirus Towne", "format": "toxicity, cell-based", "settings": "read-out: Selectivity Index"}, "[28]": {"tested_on": "Human betaherpesvirus 5", "test": "Antiviral activity against Human cytomegalovirus Towne infected in human hTERT-BJ1 cells assessed as inhibition of virus induced infection after 24 hrs post infection by luciferase reporter gene assay", "format": "functional, organism-based", "settings": "BJ", "how_it_was_run": "as §4"}, "[29]": {"tested_on": "Human betaherpesvirus 5", "test": "Antiviral activity against Human cytomegalovirus Towne infected in human hTERT-BJ1 cells assessed as inhibition of attachment of virus particles to the cell surface at 1 mg/ml after 2 hrs post infection by quantitative PCR", "format": "functional, organism-based", "settings": "BJ"}},
  "note": "Active and inactive are the calls of the source. No cut-off for these calls is given here.",
  "data": [
    {"smiles": "NC(=O)C1CCN(c2c(Cl)cncc2Cl)CC1", "values": [
      {"measurement": "Activity", "setting": "[1]", "result": "Active"},
      {"measurement": "inhibition", "setting": "[2]", "result": "inactive"},
      {"measurement": "inhibition", "setting": "[3]", "result": "Active"},
      {"measurement": "inhibition", "setting": "[4]", "result": "Active"},
      {"measurement": "Activity", "setting": "[5]", "result": "Active"},
      {"measurement": "EC50", "setting": "[6]", "result": 3, "unit": "µM"},
      {"measurement": "inhibition", "setting": "[7]", "result": "Active"},
      {"measurement": "EC50", "setting": "[8]", "result": 5, "unit": "µM"},
      {"measurement": "inhibition", "setting": "[9]", "result": "Active"},
      {"measurement": "Activity", "setting": "[10]", "result": "inactive"},
      {"measurement": "selectivity ratio", "setting": "[11]", "result": "> 10"},
      {"measurement": "EC50", "setting": "[12]", "result": 6.2, "unit": "µM"},
      {"measurement": "Activity", "setting": "[13]", "result": "Active"},
      {"measurement": "inhibition", "setting": "[14]", "result": "Active"},
      {"measurement": "EC50", "setting": "[15]", "result": 3.5, "unit": "µM"},
      {"measurement": "inhibition", "setting": "[16]", "result": "inactive"},
      {"measurement": "inhibition", "setting": "[17]", "result": "Active"},
      {"measurement": "Activity", "setting": "[18]", "result": "inactive"},
      {"measurement": "CC50", "setting": "[19]", "result": 100, "unit": "µM"},
      {"measurement": "EC50", "setting": "[20]", "result": 5, "unit": "µM"},
      {"measurement": "inhibition", "setting": "[21]", "result": "Active"},
      {"measurement": "CC50", "setting": "[22]", "result": 100, "unit": "µM"},
      {"measurement": "inhibition", "setting": "[23]", "result": "Active"},
      {"measurement": "Activity", "setting": "[24]", "result": "Active"},
      {"measurement": "inhibition", "setting": "[25]", "result": "Active"},
      {"measurement": "EC50", "setting": "[26]", "result": 2500, "unit": "nM"},
      {"measurement": "selectivity ratio", "setting": "[27]", "result": "> 10"},
      {"measurement": "inhibition", "setting": "[28]", "result": "Active"},
      {"measurement": "inhibition", "setting": "[29]", "result": "Active"}
    ]},
    {"smiles": "Nc1nc2c(ncn2COC(CO)CO)c(=O)[nH]1", "note": "[GANCICLOVIR]", "values": [
      {"measurement": "EC50", "setting": "[6]", "result": 5.7, "unit": "µM"},
      {"measurement": "EC50", "setting": "[12]", "result": 25.9, "unit": "µM"},
      {"measurement": "EC50", "setting": "[26]", "result": 1400, "unit": "nM"}
    ]}
  ]
}
